# Measurements collected from several papers.
# KCNH2: Voltage-gated inwardly rectifying potassium channel KCNH2 (KCNH2, Homo sapiens, UniProt Q12809)
Structure (SMILES),target or system,assay,test system,conditions,endpoint,result
N[C@H]1C(O)O[C@H](CO)[C@@H](O)[C@@H]1O (stereo partly shown),Caco-2,"cell growth or viability, CCK-8",,20 mM,viability,101%
COc1nc(-c2cccc(-c3ccccc3)c2C)ccc1CNCCNC(=O)CCCCCCCCCCC(=O)N1CCN(CCNC(=O)c2cc3c(=O)n4cccc(C)c4nc3n(CCc3cccs3)c2=N)CC1,,,"male Sprague-Dawley rat, plasma","oral, 40 mg/kg",MRT(0-inf),13.6 h
COc1cc(N)c(Cl)cc1C(=O)NC1CCN(CCCOc2ccc(F)cc2)CC1OC (stereo not shown),KCNH2,"ion current, inhibitor, patch clamp",HEK293,"1 nM, pH 7.4",inhibition,8.73%
CN1C[C@H](COc2nccc3c(NCc4ccco4)cc(Cl)nc23)OC1=O,KCNH2,"ion current, inhibitor",HEK293,3 µM,inhibition,7%
O=C(Cn1ccnc1[N+](=O)[O-])NCc1ccccc1,LLC-MK2,cell growth or viability,,,CC50,257 µg/mL
CCn1c(=O)c(-c2cc[nH]n2)cc2c(C)nc(N)nc21,RD,"cell growth or viability, MTT",,,CC50,6.53 µM
CC(=O)N1CCC(C(=O)N2CCN3C(=O)c4cc(-c5ccccc5)ccc4NC(=O)C3C2)CC1 (stereo not shown),KCNH2,"ion current, inhibitor, patch clamp",HEK293,1 µM,inhibition,5.6%
COc1ccc2c(c1)CN(C(=O)CCN1CCC(Cc3ccccc3)CC1)CC[S@@+]2[O-],,,"male human, plasma","intravenous, 0.6 mg/kg, healthy volunteers",Tmax,0 h
O=C(O)COc1cccc(-c2nc(Nc3ccc4[nH]ncc4c3)c3ccccc3n2)c1,"Bile salt export pump (ABCB11, Homo sapiens, UniProt O95342)","transporter uptake, inhibitor, radiometric",,,IC50,48.2 µM
C[C@H]1Oc2cc(cnc2N)-c2c(nn(C)c2C#N)CN(C)C(=O)c2ccc(F)cc21,,,"male Sprague-Dawley rat, plasma","oral, 50 mg/kg, single dose",MRT(0-t),11.9 h
CCOC(=O)C1=C(CN2CCC[C@@H]2C(=O)Nc2ccc(B(O)O)cc2)NC(c2nccs2)=N[C@H]1c1ccc(F)cc1Br,KCNH2,"ion current, inhibitor, patch clamp",HEK293,"100 µM, pH 7.4",inhibition,94.8%
COc1cccc(OC)c1-c1cc(C(=O)NC2(C(=O)O)C3CC4CC(C3)CC2C4)nn1-c1ccc(C(=O)N(C)CCCN(C)CCCN(C)C(=O)CN2CCN(CC(=O)[O-])CCN(CC(=O)[O-])CCN(CC(=O)[O-])CC2)cc1C(C)C.[177Lu+3] (stereo not shown),HT-29,,stomach,"7 days, tumour-bearing",tracer uptake,0.09 %ID/g
CC(C)n1ncc2c(C(=O)NCC3(C)CNC3)cc(C3CC3)nc21,RD,"cell growth or viability, neutral red",,0.33 µM,viability,98.1%
COc1cc(N)c(Cl)cc1C(=O)NC1CCN(CCCOc2ccc(F)cc2)CC1OC (stereo not shown),KCNH2,"ion current, inhibitor, patch clamp",HEK293,50 nM,inhibition,60.7%
CC(C)n1cc(C#N)c2cc(-n3cc(C(=O)O)cn3)ccc21,,,"human, plasma","oral, 100 mg, single dose, fasted, healthy volunteers",Tmax,2.99 h
O=C(COc1ccc(Cl)cc1)NC12CC(c3nnc([C@H]4C[C@@H](OC(F)(F)F)C4)o3)(C1)C2,,,"human, plasma","oral, 800 mg, single dose, fasted, healthy volunteers",Tmax,36 h
